Bioassay records: PubChem BioAssay, Sanford-Burnham Center for Chemical Genomics
Shown are actives, neighbours in structure and some others; about 1.3% of the full set was active somewhere.
Diaph inh CS: diaphorase inhibitors and chemical oxidizers, primary screen, counter-screen for diaphorase-coupled primary assays, biochemical, uHTS, resorufin fluorescence | 0.69% of 190,000 active | inhibition, % at 20 µM | diaphorase resazurin-to-resorufin fluorescence, NADH, 16 min; bacterial (C. kluyveri) enzyme, not human;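 active = primary screen inhibition at 20 µM above a set limit, cut at about 50% in these data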;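 also: plate controls were DMSO with full reaction for no effect and wells lacking NADH for full effect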
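Test system: Clostridium kluyveri diaphorase enzyme / Quantity: diaphorase at 0.14 U/mL in enzyme working solution / Incubation: 16-min room-temperature incubation before reading / Benchmarks: NADH-free wells as positive control, DMSO-only neutral wells / Signal: resorufin fluorescence 544/590 nm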
Diaph act CS: compounds boosting diaphorase resazurin reduction – biochemical, uHTS, resorufin fluorescence, counter-screen for diaphorase-coupled primary assays, primary screen | Diaphorase/resazurin coupled assay, 16 min; stronger effect = higher value; 1 = vehicle wells, 0 = NADH-free wells | activation factor at 20 µM | 0.005% of 190,000 active | AID 1229, 2008;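 active = diaphorase activity raised at least twofold by the compound at 20 µM; inactive = activation factor below 2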
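Material: bacterial diaphorase enzyme (C. kluyveri); amount: enzyme 0.07 U/mL final; reagent: NADH substrate 0.114 mM plus resazurin dye 0.1 mM, final; doses: single compound dose of 20 µM, 1% DMSO final; timing: 16 min enzyme reaction, ambient temperature; measured by: fluorescence of resorufin, 544 nm excitation, 590 nm emission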
PfGluPho inh: PfG6PD enzyme inhibitors, primary screen, biochemical, fluorescence intensity, uHTS. glucose-6-phosphate dehydrogenase-6-phosphogluconolactonase (Plasmodium falciparum 3D7). PfGluPho enzyme, NADPH resazurin-diaphorase fluorescence. inhibition, % at 20 µM. 0.78% of 350,000 active. AID 504690, 2011;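 active = inhibition reaching at least a set limit at 20 µM in the primary screen, cut at about 59% in these data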;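 also: 0% = DMSO wells with substrate and 100% = DMSO wells lacking glucose-6-phosphate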
G6PDH CS: L. mesenteroides G6PDH inhibitors, counter-screen for G6PDH-coupled screening assays, biochemical, Leuconostoc mesenteroides enzyme | glucose-6-phosphate dehydrogenase [Leuconostoc mesenteroides] | Purified L. mesenteroides G6PDH, diaphorase/resazurin coupled fluorescence, 45 min | inhibition, % at 5 µM | 0.12% of 200,000 active | AID 1020, 2008; in the data active = inhibition above about 50%
HKDC1 inh: HKDC1 hexokinase inhibitors, primary screen, biochemical, fluorescence, uHTS; recombinant HKDC1, G6PDH/diaphorase resazurin coupled fluorescence; inhibition, % at 20 µM; 0.16% of 340,000 active; AID 493160, 2011;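 active = inhibition above about 35% when tested at 20 µM, limit read from the data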;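 also: plate controls were DMSO wells with enzyme for no effect and DMSO wells lacking enzyme for full effect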
Target sequence (Q2TB90 whole entry, looked up): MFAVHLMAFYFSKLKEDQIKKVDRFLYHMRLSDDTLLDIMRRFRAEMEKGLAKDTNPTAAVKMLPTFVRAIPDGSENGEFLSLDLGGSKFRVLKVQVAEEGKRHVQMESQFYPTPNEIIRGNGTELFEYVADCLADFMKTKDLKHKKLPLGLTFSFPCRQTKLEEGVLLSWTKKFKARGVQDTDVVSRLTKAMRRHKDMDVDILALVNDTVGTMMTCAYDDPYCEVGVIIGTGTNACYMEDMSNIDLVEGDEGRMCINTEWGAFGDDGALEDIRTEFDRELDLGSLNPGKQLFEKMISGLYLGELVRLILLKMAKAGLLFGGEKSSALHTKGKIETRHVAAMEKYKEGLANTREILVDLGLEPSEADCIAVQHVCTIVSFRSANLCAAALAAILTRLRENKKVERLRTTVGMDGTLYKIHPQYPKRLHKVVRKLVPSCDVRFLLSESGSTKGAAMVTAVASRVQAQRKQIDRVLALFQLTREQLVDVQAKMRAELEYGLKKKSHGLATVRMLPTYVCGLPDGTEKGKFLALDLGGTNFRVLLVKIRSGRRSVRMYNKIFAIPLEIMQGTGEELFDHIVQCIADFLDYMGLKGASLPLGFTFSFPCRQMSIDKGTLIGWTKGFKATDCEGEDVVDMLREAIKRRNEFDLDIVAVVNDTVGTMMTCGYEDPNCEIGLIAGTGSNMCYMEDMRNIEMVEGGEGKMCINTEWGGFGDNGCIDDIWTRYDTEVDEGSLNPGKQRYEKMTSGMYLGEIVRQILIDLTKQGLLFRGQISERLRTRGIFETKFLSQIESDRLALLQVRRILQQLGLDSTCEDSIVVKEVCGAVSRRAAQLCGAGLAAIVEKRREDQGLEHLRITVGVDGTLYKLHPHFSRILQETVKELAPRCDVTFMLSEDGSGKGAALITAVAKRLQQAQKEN
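test system = in-house recombinant HK5 (HKDC1) enzyme | amount = HKDC1 at 5 µg/mL | control set = DMSO-enzyme wells negative, buffer-substituted wells positive | compound = one dose of 20 µM, 1% DMSO | schedule = reaction time 90 min, room temperature, protected from light | technique = resorufin fluorescence at 613 nm | reagent = glucose with 1 mM ATP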
HKDC1 act conf2: HKDC1 hexokinase activators, confirmation, biochemical, single concentration; shares compounds with HKDC1 inh; inhibition, % at 20 µM; AID 504708, 2011; recombinant HKDC1, G6PDH/diaphorase resazurin fluorescence; stronger effect = lower value; 14% of 740 active;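 active = inhibition at or below a set negative limit, negative inhibition meaning the enzyme was activated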
An asterisk follows results filed as active; / = not tested or not shown.

SMILES	Diaph inh CS	Diaph act CS	PfGluPho inh	G6PDH CS	HKDC1 inh	HKDC1 act conf2
Oc1c(CN2CCN(c3ccccn3)CC2)cc(Cl)c2cccnc12	53*	0.5	-21	-22	-3	/
CCC(=O)N(C1=C(NC)C(=O)c2ccccc2C1=O)C(C)C	22	0.8	-22	41	6	/
Cc1cc(Cl)ccc1OCC(=O)Nc1ccccc1C(=O)N1CCOCC1	/	/	3	/	-3	/
Cn1cnnc1SC1c2cccc3cccc(c23)C1NS(=O)(=O)c1ccccc1 (centres undefined)	8	0.9	-50	9	-49	-64*
Cc1ccc(OCC(=O)NCCO)cc1C	3	1	2	14	-10	/
CCOC(=O)c1cc2c(=Cc3ccc(N(C)C)cc3)c3ccccc3n2[n+]1C	/	/	50	/	37*	-8
O=C(O)COc1ccc(/C=N/NC(=O)c2ccc(-c3csc(Nc4ccc(Cl)cc4)n3)cc2)cc1	/	/	30	/	76*	24
COc1ccccc1NCCC(=O)OCC(=O)NC1CCCC(C)C1C (centres undefined)	14	0.9	21	5	0	/
COc1ccc(S(=O)(=O)N2CCN(Cc3cc(OC)c(OC)cc3OC)CC2)cc1	/	/	3	/	2	/
O=C(CCN1CCOCC1)N/N=C/c1cc(Br)cc(Br)c1O	63*	0.4	1	9	-18	/
COc1ccc(-n2c(C)cc(C(=O)CCl)c2C)cc1	13	0.9	-3	2	35*	34
Cc1cccn2c(=O)c3cc(C#N)c(=NC(=O)c4ccccc4)n(Cc4ccco4)c3nc12	/	/	21	/	24	/
Nc1ccccc1C(=O)NNc1ncc(C(F)(F)F)cc1Cl	6	0.9	2	2	3	/
C/C(Sc1nnc(Cc2ccccc2)o1)=C(/O)c1ccccc1	9	0.9	-14	-1	-4	/
O=C(NN1CCOCC1)c1ccc(Cl)c([N+](=O)[O-])c1	/	/	5	/	36*	-34
N#C/C(=C\c1ccccc1C(=O)O)c1nc2ccccc2[nH]1	/	/	-14	/	1	/
CC(=O)c1cc(O)c2ccccc2c1O	/	/	48	/	44*	/
COc1ccccc1N1CCN(C2=Nc3cccc4cccc2c34)CC1	6	0.9	4	3	14	/
CCOC(=O)C1=C(C)Nc2nc(SCC)nn2C1c1ccc(OC)cc1 (centres undefined)	10	0.9	-18	9	-4	/
C=CCn1c2ccccc2c2nnc(SCCN3CCCCC3)nc21	/	/	8	/	0	/
O=C1C(Cl)=C(Nc2ccccc2)C(=O)c2ccccc21	31	0.7	-17	45	-38	/
O=C(Nc1ccc(S(=O)(=O)Nc2ncccn2)cc1)c1ccc2ncsc2c1	/	/	15	/	34	33
S=C(NN=C(c1ccccc1)c1ccccn1)N(Cc1ccccn1)Cc1ccccn1	/	/	47	/	-46	-59*
COc1ccc([N+](=O)[O-])cc1/C=N/NC(=O)Cc1ccccc1	-2	1	1	22	-4	/
COC(=O)COn1c(SC(C)C)nc2ccccc2c1=O	14	0.9	-12	9	-2	/
Cc1cc(C)nc(Nc2n[nH]c(-c3ccc(N)cc3)n2)n1	6	0.9	-8	-2	-2	/
CCOC(=O)c1c(C)n(C)c2cc([N+](=O)[O-])c(O)c([N+](=O)[O-])c12	/	/	2	/	-2	/
COc1cc(/C=C2\SC(=Nc3ccc(Cl)c(C(=O)O)c3)NC2=O)c(Br)c(Br)c1O	/	/	4	/	40*	12
